NTR1 ag: activates human neurotensin receptor 1; activation, % at 20 µM; AID 493036; NTR1-U2OS beta-arrestin-GFP spot imaging, agonist mode; P30989; hit rate 0.17% among 330,000;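 active = activation at or above 40% of the spot to cytoplasm intensity ratio, with at least 20 cells analyzed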
TLR9-MyD88 block: TLR9-MyD88 interaction inhibition; Q9NR96+Q99836; CHO BLA complementation TLR9-MyD88, CCF4 FRET ratio; inhibition, % at 4.98 µM; hit rate 0.21% among 340,000; AID 504734;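 active = inhibition above the mean over all tested compounds plus 3 SD, cut at about 21% in these data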
MC4R antagonist: antagonists of human melanocortin 4 receptor (MC4R); hit rate 0.48% among 360,000; inhibition, % at 6.5 µM; MC4R-expressing cells, MTII-stimulated cAMP, LANCE TR-FRET; P32245; AID 540295;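 active = inhibition above its plate's cutoff, the mean of tested wells on that plate plus 3 SD, cut at about 29% in these data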
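material = U2OS cells stably expressing human melanocortin 4 receptor (MC4R) | also added = Melanotan II challenge | dosing = single nominal compound dose of 6.5 µM | detection = TR-FRET with Eu-cAMP and labeled anti-cAMP, 671 nm | replication = singlicate | timing = compound 30 min, challenge 1 h, detection 1 h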
TLR4-MyD88 BLA: inhibitors of human TLR4-MyD88 binding | inhibition, % at 8.4 µM | hit rate 0.18% among 200,000 | HeLa CL3-4 TLR4/MyD88 BLA complementation, FRET ratio | AID 861; in the data active = inhibition above about 25%
NOD2-RIPK2 inh: inhibitors of human NOD2-RIPK2 interaction | CHO BLA complementation NOD2-RIPK2, CCF4 ratio | inhibition, % at 4.98 µM | hit rate 0.38% among 360,000 | AID 624267; in the data active = inhibition above about 21%
MC4R ag barr: agonists of human melanocortin 4 receptor (MC4R) beta-arrestin; U2OS MC4R beta-arrestin complementation, luminescence; percent of melanotan II response, DMSO zero; activation, % at 8.9 µM; hit rate 0.98% among 360,000; AID 540308;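 active = activation above a per-plate cutoff, the mean activation of sample wells on that plate plus 3 SD, cut at about 8% in these data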
MC4R barr conf: human MC4R beta-arrestin agonism confirmation | shares compounds with MC4R ag barr | hit rate 31% among 2,400 | activation, % at 8.9 µM | U2OS MC4R beta-arrestin recruitment, luminescence; scaled DMSO 0%, Melanotan II 100%;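 active = mean activation across replicates above the hit cutoff set in the earlier primary screen, cut at about 8% in these data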
MOR DOR agonist: counter-screen for MC4R agonists: agonists of mu-delta opioid heterodimer; shares compounds with MC4R ag barr; hit rate 5.8% among 2,400; activation, % at 9.2 µM; U2OS PathHunter beta-arrestin, beta-gal luminescence; percent of deltorphin B response, DMSO zero; AID 602194;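 active = mean activation across replicates exceeds the hit threshold derived in the earlier primary screen, cut at about 18% in these data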
Target sequence (P35372 whole entry, looked up): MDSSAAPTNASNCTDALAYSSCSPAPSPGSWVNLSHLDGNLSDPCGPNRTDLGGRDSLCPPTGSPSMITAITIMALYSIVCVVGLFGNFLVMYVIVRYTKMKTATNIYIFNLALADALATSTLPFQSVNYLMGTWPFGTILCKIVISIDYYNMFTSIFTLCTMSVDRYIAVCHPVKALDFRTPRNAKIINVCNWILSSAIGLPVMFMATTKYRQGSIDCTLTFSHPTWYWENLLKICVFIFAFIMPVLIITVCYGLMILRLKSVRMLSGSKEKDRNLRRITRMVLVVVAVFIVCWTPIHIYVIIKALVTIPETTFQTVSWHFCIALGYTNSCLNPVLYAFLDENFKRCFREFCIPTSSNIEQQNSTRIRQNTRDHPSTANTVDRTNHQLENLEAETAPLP
Target sequence (P41143 whole entry, looked up): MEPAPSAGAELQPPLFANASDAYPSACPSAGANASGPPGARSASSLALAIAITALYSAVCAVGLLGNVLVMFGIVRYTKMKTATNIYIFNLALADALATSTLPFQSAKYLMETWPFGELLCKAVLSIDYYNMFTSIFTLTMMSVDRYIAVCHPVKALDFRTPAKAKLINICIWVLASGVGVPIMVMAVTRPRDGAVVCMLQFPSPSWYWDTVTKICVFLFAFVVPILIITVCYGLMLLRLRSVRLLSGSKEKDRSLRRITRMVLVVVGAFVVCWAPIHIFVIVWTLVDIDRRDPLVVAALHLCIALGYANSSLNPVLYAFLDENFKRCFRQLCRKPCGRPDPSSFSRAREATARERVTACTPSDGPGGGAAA
Of the large screens only hits and unclear results are named; the others gave an inactive call (follow-up assays come after a bar, where shown). Sampled rows, rich in hits. Any-hit rate of the full collection: about 1.9%.

COC(=O)C1=C(C)Nc2sc(C(N)=O)c(N)c2C1c1ccncc1 (stereo not drawn)	none
Cc1ccc(C(=O)/C=C/c2cc(Br)cc(Br)c2O)o1	none (no result: TLR4-MyD88 BLA)
O=c1[nH]nc(Cc2ccc(-c3cccc(Cl)c3)o2)c2ccccc12	MC4R ag barr 14 | MC4R barr conf inactive | MOR DOR agonist inactive
CN(C(=O)c1cccc(NC(=O)Cc2ccc(NC(=O)C3CCCN(C(=O)C4CC4)C3)cc2)c1)C1CCCC1 (stereo not drawn)	none (no result: NTR1 ag, TLR4-MyD88 BLA)
C/C=C(/C)C(=O)OC1CC(C)(C)C[C@H]2C3=CC[C@@H]4[C@@]5(C)CCC(O[C@@H]6O[C@@H](C(=O)O)[C@@H](O)C(O[C@@H]7OC[C@H](O)[C@@H](O)[C@@H]7O[C@@H]7OC(CO)C(O)[C@@H](O)[C@@H]7O)C6O[C@@H]6OC(CO)C(O)C(O)C6O)[C@@](C)(CO)[C@@H]5CC[C@]4(C)[C@]3(C)CC(O)[C@@]12CO (stereo partly drawn)	MC4R ag barr 9.9 (no result: TLR4-MyD88 BLA) | MC4R barr conf 8.6 | MOR DOR agonist inactive
CC1CCCC(NC(=O)COC(=O)COc2ccc(Br)cc2)C1C (stereo not drawn)	none (no result: TLR4-MyD88 BLA)
CC(C)(C)c1nn(-c2ccccc2)c2[nH]c(=O)c(CNCc3ccc4c(c3)OCO4)cc12	MC4R ag barr 15.9 | MC4R barr conf 13.9 | MOR DOR agonist inactive
NC(=O)CC(NC(=O)Cc1ccc(Br)cc1)c1ccc(NC2CCCCCCC2)c([N+](=O)[O-])c1 (stereo not drawn)	MC4R ag barr 11 (no result: NTR1 ag, TLR4-MyD88 BLA) | MC4R barr conf inactive | MOR DOR agonist inactive
O=C(NC(c1ccc(Cl)cc1)c1cccnc1)C1CCN(CCOc2ccc(Cl)cc2Cl)CC1 (stereo not drawn)	MC4R ag barr 18.1 (no result: NTR1 ag, TLR9-MyD88 block, TLR4-MyD88 BLA) | MC4R barr conf 29.8 | MOR DOR agonist inactive
COc1ccc(-c2ccc3oc(-c4ccc(OC)cc4)c(C#CCCO)c3c2)cc1	MC4R ag barr 11 (no result: TLR4-MyD88 BLA) | MC4R barr conf inactive | MOR DOR agonist inactive
Fc1ccc(C2CC(c3ccco3)=NN2c2ccccc2)cc1 (stereo not drawn)	none
C=C1C2(C(=O)Nc3ccc(SC(F)F)cc3)CCC(C2)C1(C)C (stereo not drawn)	MC4R ag barr 16.6 | MC4R barr conf inactive | MOR DOR agonist inactive
O=C(CCl)NC(Cc1ccccc1)C(=O)OCC(=O)c1ccc(-c2ccccc2)cc1 (stereo not drawn)	MC4R ag barr 14.4 (no result: NTR1 ag, TLR4-MyD88 BLA) | MC4R barr conf inactive | MOR DOR agonist inactive
Cc1cccc(C(=O)NNC(=O)c2ccc(NS(=O)(=O)c3cccs3)cc2)c1C	none (no result: TLR4-MyD88 BLA)
Cc1cc(C(=O)Nc2nc(-c3ccccn3)cs2)ccc1[N+](=O)[O-]	none
Cc1cc(NC(=O)c2cncc(Br)c2)ccc1NC(=O)c1cc2ccccc2o1	MC4R ag barr 10.1 (no result: TLR4-MyD88 BLA) | MC4R barr conf 17.1 | MOR DOR agonist inactive
Nc1cc(-c2ccc(Br)cc2)nn1Cc1ccccc1	none (no result: NTR1 ag)
COc1ccc(-c2nsc(SCC(=O)Nc3ccc4c(c3)OCO4)n2)cc1	MC4R ag barr 12 | MC4R barr conf inactive | MOR DOR agonist inactive
CCC(C)(C)C1CCC2(CC1)NC(=O)N(CC(=O)N(C)Cc1ccc(OC(F)F)cc1)C2=O (stereo not drawn)	MC4R ag barr 17 (no result: TLR4-MyD88 BLA) | MC4R barr conf inactive | MOR DOR agonist inactive
COc1cccc(/C(N)=N/OC(=O)Cc2ccccc2[N+](=O)[O-])c1	none
COc1ccc(NC(=O)C2Cc3c(-c4ccc(Cl)cc4)ccnc3O2)cc1OC (stereo not drawn)	none (no result: NTR1 ag, TLR9-MyD88 block, TLR4-MyD88 BLA)
CCOc1ccc(NC(=O)CSc2nc(-c3cccs3)cc(C(F)(F)F)n2)c([N+](=O)[O-])c1	MC4R ag barr 15.9 | MC4R barr conf 26.0 | MOR DOR agonist inactive
COc1ccc(CNCCc2ccc(Cl)cc2)cc1OCc1ccccc1	MC4R ag barr 16 | MC4R barr conf 24 | MOR DOR agonist inactive
O=C(CCn1cnc2ccccc2c1=O)Nc1nc(-c2ccc(Br)cc2)cs1	MC4R ag barr 11 | MC4R barr conf inactive | MOR DOR agonist 35
O=C1/C(=C/c2ccc(F)cc2)SC(=S)N1Nc1ncc(C(F)(F)F)cc1Cl	MC4R ag barr 9.9 | MC4R barr conf inactive | MOR DOR agonist inactive
O=C(Nc1cc(C(F)(F)F)ccc1N1CCOCC1)c1cn2ccccc2n1	MC4R ag barr 12 | MC4R barr conf inactive | MOR DOR agonist inactive
Cc1ccccc1-c1nnc(NC(=O)CSc2nc3ccccc3s2)s1	MC4R ag barr 16 | MC4R barr conf 10 | MOR DOR agonist inactive
CCOc1cc(/C=N/N=C(\N)c2nonc2N)cc(Br)c1OCc1cccc2ccccc12	MC4R ag barr 30.7 | MC4R barr conf 10.8 | MOR DOR agonist inactive
CCOc1cc(NC(=S)NCC(C)C)c(OCC)cc1NC(=O)c1cccs1	MC4R ag barr 14.6 | MC4R barr conf inactive | MOR DOR agonist inactive
CC(C)(C)NC(=O)CN(c1cccc([N+](=O)[O-])c1)S(=O)(=O)c1ccccc1	none (no result: TLR9-MyD88 block)
CC(OC(=O)CCc1nc2ccccc2[nH]c1=O)c1ccccc1 (stereo not drawn)	none
Cc1ccc(CNC(=O)c2cccc3c2C(=O)c2ccc(N4CCOCC4)cc2S3(=O)=O)cc1	none (no result: TLR4-MyD88 BLA)
Cc1cccc(S(=O)(=O)NNC(=O)c2sc(C)nc2C)c1	none
CCC(=O)Nc1nnc(SCC(=O)c2ccc3c(c2)Cc2ccccc2-3)s1	MC4R ag barr 18 | MC4R barr conf inactive | MOR DOR agonist inactive
O=C(NCC1(N2CCOCC2)CCCCC1)c1cccc(S(=O)(=O)N2CCc3ccccc3C2)c1	none
COc1ccc(/C=N/Nc2ccc([N+](=O)[O-])cc2)cc1Cn1cc([N+](=O)[O-])cn1	none
O=C(C[C@H]1C(=O)N(c2ccccc2)C[C@@H]1Cc1ccccc1)Nc1ccccc1	none (no result: NTR1 ag, TLR4-MyD88 BLA)
Cc1ccc(NC(=O)CCn2cnc3ccccc3c2=O)cc1	none
COc1ccc(/C=C/c2cc(O)cc(OC3OC(CO)C(O)C(O)C3O)c2)cc1 (stereo not drawn)	none (no result: NTR1 ag, TLR4-MyD88 BLA)
O=C(Nc1ccc(NC(=O)c2cccs2)c(Cl)c1)c1ccco1	none
CCOC(=O)N1CCC(NC(=O)c2cc3c(-c4cccc(OC)c4)nn(C)c3s2)CC1	none
CCOc1cccc(C(=O)Nc2ccc(NC(=O)c3ccccc3)c(C)c2)c1	none (no result: TLR4-MyD88 BLA)
O=C(O)CCCCNS(=O)(=O)/C=C/c1ccccc1	none
O=C(Nc1ccc(N2CCN(C(=O)c3ccccc3F)CC2)cc1)c1cncc(Br)c1	none (no result: TLR4-MyD88 BLA)
O=C(CCN1C(=O)/C(=C/c2ccccc2F)SC1=S)N[C@@H](CO)Cc1ccccc1	MC4R ag barr 11 (no result: TLR4-MyD88 BLA) | MC4R barr conf inactive | MOR DOR agonist inactive
N#Cc1c(-c2ccc(Br)cc2)cc(-c2cccnc2)nc1N	none
O=C(c1ccccc1)c1ccc(OCC(O)CNCc2ccc(F)cc2)cc1 (stereo not drawn)	none (no result: NTR1 ag, TLR4-MyD88 BLA)
CCOC(=O)c1cccc(Nc2nc(-c3cccnc3)nc3ccccc23)c1	MC4R ag barr 12 | MC4R barr conf inactive | MOR DOR agonist inactive
CC(=O)OC1COC(OC2C(O)C(C)OC(OC3C(OC4CCC5(C)C(CCC6(C)C5CC=C5C7CC(C)(C)CCC7(C(=O)O)CCC56C)C4(C)CO)OCC(O)C3O)C2O)C(O)C1OC(C)=O (stereo not drawn)	none (no result: TLR9-MyD88 block, MC4R antagonist, NOD2-RIPK2 inh, MC4R ag barr)
CCn1cc([N+](=O)[O-])c(C(=O)N2N=C(c3ccc4ccccc4c3)CC2c2ccccc2O)n1 (stereo not drawn)	none
Cc1ccc(C(=O)N/N=C\c2cc3c(cc2Br)OCO3)s1	MC4R ag barr 12 | MC4R barr conf 10 | MOR DOR agonist inactive
Nc1nc(CCl)nc(Nc2cccc3ccccc23)n1	MC4R ag barr 26 (no result: TLR9-MyD88 block, TLR4-MyD88 BLA) | MC4R barr conf 19 | MOR DOR agonist 43
CC1CN(CC(=O)Nc2nc(-c3ccc(Cl)cc3)cs2)CC(C)O1 (stereo not drawn)	none (no result: NTR1 ag, TLR4-MyD88 BLA)

Source: PubChem BioAssay (several laboratories)
